Assay results taken from ChEMBL document CHEMBL1149755, “Synthesis, physicochemical and anticonvulsant properties of new N-phenylamino derivatives of 2-azaspiro[4.4]nonane- and [4.5]decane-1,3-diones: part V” (Eur J Med Chem, 2008).
Active and inactive are the calls of the source. No cut-off for these calls is given here.

How the values were obtained:
Mus musculus [1] = test: Anticonvulsant activity in mouse at 300 mg/kg, ip; assay type: functional, organism-based; design: dose 300 mg/kg
Procedure, shortened: (§1)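 Phase I screen: intraperitoneal injection into mice as suspension in 0.5% methylcellulose at 30, 100 and 300 mg/kg; MES, subcutaneous pentylenetetrazole and rota-rod minimal motor impairment assessed at 0.5 h and 4 h after dosing (2 h also reported for some MES readings). Value is minimum dose showing activity or toxicity.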

Mus musculus [2] = test: Anticonvulsant activity in ip dosed mouse after 4 hrs by maximal electroshock test; assay type: functional; procedure, shortened: as §1
Mus musculus [3] = test: Anticonvulsant activity in ip dosed mouse after 0.5 hrs by subcutaneous pentylenetetrazole test; assay type: functional; procedure, shortened: as §1
[4] = Lipophilicity, log kw of compound by RP-HPLC; assay type: physicochemical
Procedure, shortened: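 RP-HPLC on end-capped C18 column, acetonitrile-containing mobile phase at several concentrations; uracil as unretained marker for dead volume; UV detection at 214 nm, room temperature; three measurement sets averaged; log kw obtained by extrapolation of linear log k versus organic modifier fraction (log k = log kw − Sφ).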

Rattus norvegicus [5] = test: Neurotoxicity in rat at 30 mg/kg, po after 1 hr by rotarod test; assay type: toxicity, organism-based; design: dose 30 mg/kg, route oral; settings: in vivo
Procedure, shortened: (§2)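 Phase VIa: oral administration to rats, four animals, fixed 30 mg/kg; MES protection and rota-rod neurotoxicity read at 0.25, 0.5, 1, 2 and 4 h post dose. Reported as number of animals protected (or showing toxicity) over number tested.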

Rattus norvegicus [6] = test: Neurotoxicity in rat at 30 mg/kg, po after 2 hrs by rotarod test; assay type: toxicity, organism-based; design: dose 30 mg/kg, route oral; settings: in vivo; procedure, shortened: as §2
Rattus norvegicus [7] = test: Neurotoxicity in rat at 30 mg/kg, po after 0.5 hrs by rotarod test; assay type: toxicity, organism-based; design: dose 30 mg/kg, route oral; settings: in vivo; procedure, shortened: as §2
Mus musculus [8] = test: Anticonvulsant activity in ip dosed mouse after 4 hrs by subcutaneous pentylenetetrazole test; assay type: functional; procedure, shortened: as §1
Rattus norvegicus [9] = test: Neurotoxicity in rat at 30 mg/kg, po after 4 hrs by rotarod test; assay type: toxicity, organism-based; design: dose 30 mg/kg, route oral; settings: in vivo; procedure, shortened: as §2
Mus musculus [10] = test: Anticonvulsant activity in mouse at 100 mg/kg, ip; assay type: functional, organism-based; design: dose 100 mg/kg; procedure, shortened: as §1
Rattus norvegicus [11] = test: Neurotoxicity in rat at 30 mg/kg, po after 0.25 hrs by rotarod test; assay type: toxicity, organism-based; design: dose 30 mg/kg, route oral; settings: in vivo; procedure, shortened: as §2
Rattus norvegicus [12] = species: Rattus norvegicus; test: Displacement of [3H]muscimol from GABAA receptor in rat brain cortex; assay type: tissue-based
Procedure, shortened: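 Rat brain membranes washed repeatedly in ice-cold 50 mM Tris-HCl pH 7.4, stored at −20 °C at least 18 h; incubated 10 min at 0 °C with 3 nM [3H]muscimol (stock) and eight test concentrations 10^-11–10^-4 M; nonspecific binding with GABA; filtration, scintillation counting, duplicates, iterative curve fitting.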

Mus musculus [13] = test: Anticonvulsant activity in ip dosed mouse after 0.5 hrs by maximal electroshock test; assay type: functional; procedure, shortened: as §1
Mus musculus [14] = test: Neurotoxicity in ip dosed mouse after 0.5 hrs by rotarod test; assay type: toxicity, organism-based; settings: in vivo; procedure, shortened: as §1
Mus musculus [15] = test: Neurotoxicity in ip dosed mouse after 4 hrs by rotarod test; assay type: toxicity, organism-based; settings: in vivo; procedure, shortened: as §1
Mus musculus [16] = test: Anticonvulsant activity in ip dosed mouse after 2 hrs by maximal electroshock test; assay type: functional; procedure, shortened: as §1
Mus musculus [17] = test: Toxicity in mouse at 30 mg/kg, ip; assay type: organism-based; design: dose 30 mg/kg, route intraperitoneal; settings: in vivo; procedure, shortened: as §1
Rattus norvegicus [18] = test: Anticonvulsant activity in po dosed rat after 2 hrs by maximal electroshock test; assay type: functional
Procedure, shortened: (§3)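 Phase II quantification in rats after oral dosing: median effective dose in MES and scPTZ seizure tests determined at the previously estimated time of peak effect, 2 h.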

Rattus norvegicus [19] = test: Anticonvulsant activity in po dosed rat after 2 hrs by subcutaneous pentylenetetrazole test; assay type: functional; procedure, shortened: as §3

| logKw [4] | Activity (Rattus norvegicus [12]) | SMILES | Activity (Mus musculus [1]) | Activity (Mus musculus [2]) | Minimum neurotoxic dose (Mus musculus [14]) | further results |
| --- | --- | --- | --- | --- | --- | --- |
| 2.847 | – | CC1CCCCC12CC(=O)N(Nc1ccc(Cl)cc1Cl)C2=O (stereo unspecified) | Active | 300 mg/kg | – | Activity (Mus musculus [3]): 300 mg/kg |
| 2.634 | inactive | O=C1CC2(CCCCC2)C(=O)N1Nc1ccc(Cl)cc1Cl | – | 100 mg/kg | – | Activity (Rattus norvegicus [5]): Non-toxic; Activity (Rattus norvegicus [6]): Non-toxic; Activity (Rattus norvegicus [7]): Non-toxic; Activity (Mus musculus [8]): 300 mg/kg; Activity (Rattus norvegicus [9]): Non-toxic; Activity (Mus musculus [10]): Active; Activity (Rattus norvegicus [11]): Non-toxic |
| 2.095 | – | O=C1CC2(CCCC2)C(=O)N1Nc1ccccc1Cl | Active | – | – | Activity (Rattus norvegicus [5]): Non-toxic; Activity (Mus musculus [13]): 300 mg/kg; Activity (Rattus norvegicus [6]): Non-toxic; Activity (Rattus norvegicus [7]): Non-toxic; Activity (Rattus norvegicus [9]): Non-toxic; Activity (Mus musculus [3]): 300 mg/kg; Activity (Rattus norvegicus [11]): Non-toxic |
| 2.977 | – | CC1CCC2(CC1)CC(=O)N(Nc1ccc(Cl)cc1Cl)C2=O (stereo unspecified) | inactive | – | 100 mg/kg | Activity (Mus musculus [15]): 100 mg/kg |
| 2.976 | – | CC1CCCC2(CC(=O)N(Nc3ccc(Cl)cc3Cl)C2=O)C1 (stereo unspecified) | inactive | – | – | – |
| 2.536 | – | O=C1CC(C2CCCCC2)C(=O)N1Nc1ccccc1Cl (stereo unspecified) | inactive | – | – | – |
| 2.561 | – | CC1CCCCC12CC(=O)N(Nc1ccc(Br)cc1)C2=O (stereo unspecified) | Active | 300 mg/kg | – | Activity (Mus musculus [15]): 300 mg/kg; Activity (Mus musculus [16]): 100 mg/kg |
| 2.515 | – | CC1CCCCC12CC(=O)N(Nc1ccccc1Cl)C2=O (stereo unspecified) | inactive | – | 100 mg/kg | – |
| 2.337 | inactive | O=C1CC2(CCCCC2)C(=O)N1Nc1ccc(Br)cc1 | – | 100 mg/kg | 30 mg/kg | Activity (Mus musculus [17]): Toxic; Activity (Mus musculus [10]): Active |
| 2.419 | inactive | O=C1CC2(CCCC2)C(=O)N1Nc1ccc(Cl)cc1Cl | – | 300 mg/kg | 300 mg/kg | Activity (Rattus norvegicus [5]): Non-toxic; Activity (Mus musculus [13]): 100 mg/kg; Activity (Rattus norvegicus [6]): Non-toxic; Activity (Rattus norvegicus [7]): Non-toxic; Activity (Rattus norvegicus [9]): Non-toxic; Activity (Mus musculus [10]): Active; ED50 (Rattus norvegicus [18]): > 180 mg/kg; TD50 (Rattus norvegicus [18]): > 250 mg/kg; Activity (Rattus norvegicus [11]): Non-toxic; ED50 (Rattus norvegicus [19]): > 125 mg/kg; TD50 (Rattus norvegicus [19]): > 250 mg/kg |
| 2.896 | – | O=C1CC(C2CCCCC2)C(=O)N1Nc1ccc(Cl)cc1Cl (stereo unspecified) | inactive | – | – | – |
| 2.322 | – | O=C1CC2(CCCCC2)C(=O)N1Nc1ccccc1Cl | inactive | – | – | – |
| 2.115 | inactive | O=C1CC2(CCCC2)C(=O)N1Nc1ccc(Br)cc1 | Active | 300 mg/kg | 100 mg/kg | Activity (Mus musculus [3]): 300 mg/kg; Activity (Mus musculus [16]): 100 mg/kg |
